bCat KO growth: primary screen for growth suppressors in beta-catenin knockout HCT116 cells (colon tumor, human). actives 1.5% (n = 140,000). viability, % at 10 µM. HCT116 beta-catenin knockout viability, CellTiter-Glo, 60 h; stronger effect = lower value;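 active = viability at or under a set limit, the compound median less 4 SD, cut at about 6% in these data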;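 note: 0% = Hyamine 1622 control at 20 µM and 100% = untreated cell control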
Fibroblast inh: antiproliferative effect on LL 47 fibroblasts – human, LL 47 cells, CellTiter-Glo luminescence, primary screen; LL 47 human lung fibroblast viability, ATP luminescence; stronger effect = lower value; AID 719, 2007; viability, % at 10 µM; actives 1.1% (n = 85,000);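 active = viability at or below 50% in the single dose screen; inactive = viability above 50%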;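 note: compound exposure lasted 72 h before the ATP readout; 100% = median luminescence of untreated cell-only wells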
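Assay system: human lung fibroblast line LL 47, low passage. Input: 1,150 fibroblasts seeded per well. Times: overnight cell rest, 72 h compound treatment at 37 °C. Evaluation: % viability of median cell-only signal. Technique: luminescent ATP detection, CellTiter-Glo. Control set: cell-only wells, no compound.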
HCT116 PTEN-null: growth suppression of PTEN-null HCT116, primary screen, cell-based, CellTiter-Glo | viability, % at 10 µM | actives 1.2% (n = 140,000) | HCT116 PTEN-null viability, 60 h; stronger effect = lower value;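 active = viability at or below a set limit, 4 SD under the median of all tested compounds, cut at about 3.7% in these data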;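 note: PTEN knockout HCT116 line with beta catenin targeted HCT116 as companion control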
HUVEC inhibit: inhibitors of HUVEC proliferation, primary screen, cell-based, 384-well; CellTiter-Glo luminescence, 72 h; stronger effect = lower value; viability, % at 10 µM (by protocol); actives 1.1% (n = 86,000);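 active = viability at or below 30%; inactive = viability above 30%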;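 note: 100% = median luminescence of DMSO-only cell control wells on each plate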
H69AR inhibit: proliferation blockers of H69AR lung cancer cells, primary screen, cell-based, human, 86K library; H69AR lung tumor viability, ATP luminescence, 72 h; stronger effect = lower value; viability, % at 10 µM; actives 6% (n = 85,000); AID 598, 2007;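 active = viability at or below 40%; inactive = viability above 40%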;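 note: multidrug resistant small cell line overexpressing MRP-1 efflux transporter; 100% = mean luminescence of untreated control wells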
Numbers without * were called inactive. The entries come from a sample that favours hits as a whole.

`CCSc1ncc(Cl)c(C(=O)Nc2ccc(S(=O)(=O)Nc3onc(C)c3C)cc2)n1` gave bCat KO growth 103, Fibroblast inh 98, HCT116 PTEN-null 104, HUVEC inhibit 105 and H69AR inhibit 98.
For O=C(c1coc(=O)c(Br)c1)N1CCCc2ccccc21 the results were bCat KO growth 91, Fibroblast inh 85, HCT116 PTEN-null 84, HUVEC inhibit 85 and H69AR inhibit -0.6*.
CCOc1ccc(-c2nc(N)ncc2-c2ccccc2)c(O)c1 was read as bCat KO growth 87, Fibroblast inh 93, HCT116 PTEN-null 82, HUVEC inhibit 114 and H69AR inhibit 28*.
For COc1cccc(C2CC3(CC(C)(C)NC(=S)N3)Oc3cc(O)ccc32)c1 (stereo not drawn) the results were bCat KO growth 77 and HCT116 PTEN-null 70.
COCC(C)NC(=O)NC1(C(F)(F)F)Oc2ccc(Cl)cc2O1 (stereo not drawn) was read as bCat KO growth 29, Fibroblast inh 65, HCT116 PTEN-null 34, HUVEC inhibit 52 and H69AR inhibit 23*.
For CCOC(=O)C1=C(N)OC2=C(C(=O)CC(C)C2)C1c1cccnc1 (stereo not drawn) the results were bCat KO growth 88 and HCT116 PTEN-null 91.
Screening Nc1nc(Br)c2c(F)cccc2c1-c1ccccc1 returned bCat KO growth 113 and HCT116 PTEN-null 108.
COc1ccc(-c2csc(NC(=O)c3cc(C)on3)c2C#N)cc1OC was read as bCat KO growth 93, Fibroblast inh 98, HCT116 PTEN-null 87, HUVEC inhibit 80 and H69AR inhibit 93.
For Cc1onc(-c2c(Cl)cccc2Cl)c1C(=O)NCc1cccs1 the results were bCat KO growth 87 and HCT116 PTEN-null 81.
O=C(Nc1ncc(Cc2cccc(Cl)c2)s1)c1cccs1 was read as bCat KO growth 33, Fibroblast inh 84, HCT116 PTEN-null 42, HUVEC inhibit 31 and H69AR inhibit 35*.
CC(C)CCNC(=O)c1cnn2c(C(F)(F)F)cc(-c3ccco3)nc12 was read as bCat KO growth 66, Fibroblast inh 97, HCT116 PTEN-null 59, HUVEC inhibit 86 and H69AR inhibit 56.
`c1ccc(CSc2nnc(NC3=NCCCCC3)s2)cc1` gave bCat KO growth 69, Fibroblast inh 114, HCT116 PTEN-null 87, HUVEC inhibit 97 and H69AR inhibit 102.
`COc1ccc(-c2nnc(Nc3nc4c(OC)cccc4s3)o2)cc1` gave bCat KO growth 7, Fibroblast inh 92, HCT116 PTEN-null 8, HUVEC inhibit 2.9* and H69AR inhibit 62.
For CCc1ccc2c(c1)/C(=N/N(C)C(=S)NC)C(=O)N2 the results were bCat KO growth 51 and HCT116 PTEN-null 78.
`CC(=O)OCCCNc1cc(Sc2ccc(C)cc2)c2nonc2c1[N+](=O)[O-]` gave bCat KO growth 3.6* and HCT116 PTEN-null 3.8*.
For COc1ccc(-c2nc(N)nc(C)c2Oc2ccccc2Br)c(O)c1 the results were bCat KO growth 25, Fibroblast inh 75, HCT116 PTEN-null 19, HUVEC inhibit 80 and H69AR inhibit 23*.
COc1cccc(Cn2c(OCC3CCCO3)nc3c2c(=O)n(C)c(=O)n3C)c1 (stereo not drawn) was read as bCat KO growth 89 and HCT116 PTEN-null 93.
Screening CC(=O)Nc1cccc(C(=O)/C=C/c2ccco2)c1 returned bCat KO growth 18 and HCT116 PTEN-null 22.
Screening CCCCN(Cc1cc2cc(OC)ccc2[nH]c1=O)C(=O)COc1ccccc1 returned Fibroblast inh 104, HUVEC inhibit 93 and H69AR inhibit 39*.
`Fc1cccc(Cl)c1Cn1nnc(-c2ccc3c(c2)OCO3)n1` gave bCat KO growth 74, Fibroblast inh 98, HCT116 PTEN-null 84, HUVEC inhibit 95 and H69AR inhibit 85.
Cc1ccc(NC(=O)CN2CCCN(S(=O)(=O)c3ccc(Br)s3)CC2)cc1 was read as bCat KO growth 72, Fibroblast inh 100, HCT116 PTEN-null 80, HUVEC inhibit 100 and H69AR inhibit 31*.
CCOC(=O)CN1C(=O)C(Sc2nnc(-c3ccccc3OC)s2)CCc2ccccc21 (stereo not drawn) was read as Fibroblast inh 93, HUVEC inhibit 95 and H69AR inhibit 92.
Screening CC(=O)C1=C(c2ccccc2)OC(N)=C(C#N)C1c1ccccc1C (stereo not drawn) returned bCat KO growth 77 and HCT116 PTEN-null 74.
`O=C(N/N=C/c1ccc([N+](=O)[O-])s1)c1ccncc1` gave bCat KO growth 2.5* and HCT116 PTEN-null 2.5*.
For CC(C)(C)c1nn(-c2ccccc2)c2[nH]c(=O)c(CNCc3ccc4c(c3)OCO4)cc12 the results were bCat KO growth 13, Fibroblast inh 63, HCT116 PTEN-null 11, HUVEC inhibit 4.6* and H69AR inhibit 1.1*.
For O=c1cc(-c2ccccc2)c2c([nH]1)CCCC2 the results were bCat KO growth 96, Fibroblast inh 95, HCT116 PTEN-null 86, HUVEC inhibit 85 and H69AR inhibit 112.
For COCCNC(=O)c1ccc2c(=O)n(Cc3ccco3)c(SCC(=O)NC3CCCCC3)nc2c1 the results were bCat KO growth 107, Fibroblast inh 114, HCT116 PTEN-null 91, HUVEC inhibit 93 and H69AR inhibit 92.
`CN(C)CCOc1ncnc2c1oc1ccccc12` gave bCat KO growth 106, Fibroblast inh 101, HCT116 PTEN-null 105, HUVEC inhibit 94 and H69AR inhibit 87.
`CCc1nc2c(nnn2Cc2ccc(F)cc2)c(=O)[nH]1` gave bCat KO growth 87, Fibroblast inh 104, HCT116 PTEN-null 85, HUVEC inhibit 102 and H69AR inhibit 99.
Cc1ccccc1Sc1ncnc2onc(C)c12 was read as bCat KO growth 82, Fibroblast inh 96, HCT116 PTEN-null 83, HUVEC inhibit 81 and H69AR inhibit 43.
Cc1ccc2cc(C3C(C#N)=C(N)Oc4c3ccc3cccnc43)c(=O)[nH]c2c1 (stereo not drawn) was read as bCat KO growth 82, Fibroblast inh 51, HCT116 PTEN-null 93, HUVEC inhibit 80 and H69AR inhibit 37*.
For Cc1cc(NC(=O)CSc2nc3sc(C)c(C)c3c(=O)n2C2CCCC2)no1 the results were bCat KO growth 89, Fibroblast inh 15*, HCT116 PTEN-null 85, HUVEC inhibit 45 and H69AR inhibit 15*.

High-throughput results as filed in PubChem BioAssay.
